# Bioassay records as filed in PubChem BioAssay.
# The entries come from a sample that favours hits as a whole.
# Lung fibro prol = blocks proliferation of human lung fibroblasts; 85,000 tested, 1.1% active; LL 47 human lung fibroblast viability, ATP luminescence; hits give low values; AID 719; viability, % at 10 µM;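 active = viability at or below 50% in the single dose screen; inactive = viability above 50%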;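 note: compound exposure lasted 72 h before the ATP readout; 100% = median luminescence of untreated cell-only wells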
#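 Material: human lung fibroblast line LL 47, low passage; Evaluation: viability percentage against median untreated-cell control; Buffer or medium: 15% FBS in IMEM; Incubation: 72 h compound exposure at 37 °C after overnight plating; Dosing: 0.1% DMSO in all compound wells; Measured by: CellTiter-Glo luminescence.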
# HUVEC inhibit = human endothelial cell proliferation inhibition; viability, % at 10 µM (by protocol); HUVEC proliferation, CellTiter-Glo luminescence, 72 h; hits give low values; 86,000 tested, 1.1% active; AID 648;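 active = viability at or below 30%; inactive = viability above 30%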;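 note: 100% = median luminescence of DMSO-only cell control wells on each plate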
# H69AR inhibit = growth inhibitors of human H69AR lung tumor cells | AID 598 | viability, % at 10 µM | H69AR lung tumor viability, ATP luminescence, 72 h; hits give low values | 85,000 tested, 6% active;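 active = viability at or below 40%; inactive = viability above 40%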;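 note: multidrug resistant small cell line overexpressing MRP-1 efflux transporter; 100% = mean luminescence of untreated control wells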
# PTEN del growth = suppresses growth of cells with PTEN deletion; HCT116 PTEN-null viability, CellTiter-Glo, 60 h; hits give low values; viability, % at 10 µM; 140,000 tested, 1.2% active;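 active = viability at or below a set limit, 4 SD under the median of all tested compounds, cut at about 3.7% in these data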;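 note: PTEN knockout HCT116 line with beta catenin targeted HCT116 as companion control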
# HCT116 bCat-KO = beta-catenin-lacking colon tumor cell growth suppression | HCT116 beta-catenin knockout viability, CellTiter-Glo, 60 h; hits give low values | viability, % at 10 µM | 140,000 tested, 1.5% active;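 active = viability at or under a set limit, the compound median less 4 SD, cut at about 6% in these data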;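 note: 0% = Hyamine 1622 control at 20 µM and 100% = untreated cell control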
# * = called active by the depositor; x = no result shown.
SMILES,Lung fibro prol,HUVEC inhibit,H69AR inhibit,PTEN del growth,HCT116 bCat-KO
CC(=O)Nc1ccc(-c2nnc(SCC(=O)n3c4c(c5ccccc53)CCCC4)n2C)cc1,99.9,93.2,35.2*,111.9,105.5
CCOC(=O)Nc1oc2ccccc2c(=O)c1C,92.6,86.2,95.1,93.8,95.6
CC(C)Cn1c(CCCNC(=O)c2ccc(F)cc2)nc2ccccc21,106.4,100.1,69.9,93.6,83.1
CCOc1ccc(NC(=O)CN2CCN(C3c4ccccc4-c4ccccc43)CC2)cc1,88.6,77.8,32.1*,95.0,72.0
COC(=O)c1ccccc1NC(=S)N(Cc1ccc2c(c1)OCO2)Cc1cc2cc(OC)ccc2[nH]c1=O,x,x,x,72.6,74.7
CC(C)OC(=O)c1c(N)n(CCCN2CCOCC2)c2nc3ccccc3nc12,104.2,94.6,59.5,94.3,91.0
Cc1cc2nc(C3CCN(Cc4nnnn4Cc4cccs4)CC3)[nH]c2cc1C,62.0,63.6,15.2*,18.0,24.7
COc1cccc(/C=C/C(=O)c2ccc(NS(=O)(=O)c3ccc(C)cc3)cc2)c1,x,x,x,95.2,100.9
Cc1cccc(/C=C/C(=O)c2cc(Br)ccc(=O)c2O)c1,x,x,x,8.0,5.2*
CC1CCCN(S(=O)(=O)c2ccc(NC(=O)Cn3nnc(-c4ccccc4F)n3)cc2)C1 (stereo unspecified),98.2,63.2,44.7,105.5,96.3
CC(C)CNC(=O)c1cccc(NC(=O)c2ccc(NC(=O)c3ccco3)cc2)c1,81.8,75.4,28.0*,39.9,47.8
Cn1c2ccccc2c(=O)c2c(=O)n(C3CCCCCC3)c(C3CCCCC3)nc21,x,x,x,2.5*,5.2*
COc1ccc(N=CC2=C(Nc3ccc(OC)cc3)c3c(C)nn(-c4ccccn4)c3CC2)cc1,71.0,3.0*,39.0*,x,x
CC1C(O)=C(c2nc3ccccc3[nH]2)C(=N)N1c1ccccc1 (stereo unspecified),79.2,74.3,22.1*,33.7,30.8
CC(C)(C)C(=O)/C=c1\[nH]c(=O)/c(=C\c2ccc(F)cc2)s1,74.8,65.8,17.7*,37.7,38.9
CCCn1c(NC(=O)c2ccccc2)nc2ccccc21,71.4,85.8,30.9*,37.9,41.7
Cc1ccc(-c2nnc(SCC(=O)N/N=C/c3ccc(C)s3)n2-c2ccc(C)cc2)cc1,x,x,x,69.2,79.7
COc1ccc(-n2nc(C(=O)c3cccs3)cc(-c3nc4ccccc4[nH]3)c2=N)cc1,78.2,28.8*,1.4*,4.3,20.5
COCCN(C(=O)CN1CCN(S(=O)(=O)c2ccc(F)cc2)CC1)c1c(N)n(Cc2ccccc2)c(=O)[nH]c1=O,x,x,x,101.3,95.7
CCn1nc([N+](=O)[O-])c(C(C#N)c2nc3ccccc3n2C)c(Cl)c1=O (stereo unspecified),x,x,x,87.3,83.2
CCOC(=O)c1[nH]c2ccc(OC)cc2c1NC(=S)N1CCN(c2ccccc2OC)CC1,x,x,x,19.5,19.6
CCOC(=O)c1c(C)c(C(=O)Nc2ccc(N(C)C)cc2)c(C)n1CC,56.5,54.3,18.9*,21.2,20.8
O=C1CC(c2ccco2)Cc2nc(Nc3nc(-c4ccccc4)c4ccccc4n3)ncc21 (stereo unspecified),25.3*,54.5,x,3.5*,3.4*
COC(=O)c1ccc(C(=O)OC)c(NC(=S)N2CCN(c3cccc(Cl)c3)CC2)c1,x,x,x,88.1,88.4
O=C(CSc1ccccc1C(=O)NCc1ccccc1)NC12CC3CC(CC(C3)C1)C2,x,x,x,67.1,83.7
SMILES,Lung fibro prol,HUVEC inhibit,H69AR inhibit,PTEN del growth,HCT116 bCat-KO
CCn1cc(C(=O)OCC(=O)NCc2ccc3c(c2)OCO3)c(=O)c2ccc(C)nc21,106.2,91.4,11.2*,86.0,92.2
Cc1ccccc1NC(=O)/C=C/c1ccc([N+](=O)[O-])s1,x,x,x,1.4*,2.0*
CC1=C(C(=O)Nc2ccccc2)C(c2ccncc2)C(C#N)=C(SCC(=O)Nc2ccccc2)N1 (stereo unspecified),102.4,90.8,10.8*,93.2,86.6
CC(O)CNc1nc2ccccc2n1-c1ncnc2sc3c(c12)CCC3 (stereo unspecified),80.8,53.3,37.9*,57.0,47.3
COc1ccc(OC)c(N(CC(=O)Nc2cccnc2)S(=O)(=O)c2ccc(OC)c(OC)c2)c1,95.8,98.7,82.4,99.2,103.2
CCOC(=O)c1c(C)oc2c1cc(O)c1ccccc12,101.5,91.0,62.1,84.8,90.4
COC(=O)c1c(NC(=O)CN2CCN(Cc3ccc4c(c3)OCO4)CC2)sc(C)c1C,84.0,61.7,1.9*,96.7,96.8
Cc1ccc(C(=O)N/C(=C/c2ccco2)C(=O)OCN2C(=O)c3ccccc3C2=O)cc1,x,x,x,92.4,90.6
COc1cc(C(=O)N[C@H](C(=O)NC(C)C23CC4CC(CC(C4)C2)C3)C(C)C)cc(OC)c1OC (stereo partly specified),47.7*,44.4,41.9,77.0,70.0
Clc1cccc2c1Sc1ccccc1CC2N1CCNCC1 (stereo unspecified),x,x,x,0.8*,1.0*
CC(C)C(=O)N(c1cc2sc(=O)oc2c2ccccc12)S(=O)(=O)c1cccs1,97.5,102.6,21.7*,93.0,101.0
CCc1nc(Sc2nc(C)cc(C)n2)c2oc3ccccc3c2n1,79.3,102.2,5.3*,64.5,71.7
CC1CCC(C(C)C)C2=C1C(C#N)(C#N)C(C#N)(C#N)C(c1ccccc1)N2 (stereo unspecified),32.4*,27.9*,0.0*,87.2,81.7
CCOc1cc(CNc2ccc(N3CCCC3)cc2)cc(Cl)c1OC,x,x,x,63.0,49.8
Nc1c(C(=O)Nc2ccc(S(=O)(=O)N3CCCC3)cc2)sc2nc3cc4c(cc3cc12)CCC4,x,x,x,1.5*,5.8*
Cc1cc(C)c2nc(SCC(=O)N3CC(=O)Nc4ccccc43)c(C#N)cc2c1,63.0,42.7,23.9*,20.0,18.0
Cc1ccc(OCC(=O)N/N=C/c2c[nH]c3ccccc23)c([N+](=O)[O-])c1,x,x,x,94.1,86.5
Fc1ccccc1CNC(=S)Nc1cccc(C(F)(F)F)c1,x,x,x,74.9,84.9
O=C(CCC(=O)c1cccs1)Nc1ccc(F)c(F)c1F,95.6,102.9,96.8,106.4,97.7
O=C(NCC1CCCO1)c1ccccc1 (stereo unspecified),104.7,98.5,91.1,103.7,94.6
CCCCC(=O)/C=C/n1c(=S)oc2ccccc21,x,x,x,4.2,6.6
CC(C)(C)n1nnnc1C(c1cc2cc3c(cc2[nH]c1=O)OCCO3)N1CCSCC1 (stereo unspecified),80.8,79.9,79.9,105.0,91.6
COc1cc(/C=C2\SC(=Nc3ccccc3)N(CCc3c[nH]c4ccccc34)C2=O)ccc1OC(C)C(=O)O (stereo unspecified),x,x,x,82.0,87.1
O=c1cc(Nc2ccc3c(c2)OCO3)[nH]c(=O)n1-c1ccc(Br)cc1,97.1,75.6,35.4*,97.2,82.4
O=C(Nc1cccc2ccccc12)c1ccc(Cn2cc(Cl)cn2)cc1,x,x,x,89.7,89.5
SMILES,Lung fibro prol,HUVEC inhibit,H69AR inhibit,PTEN del growth,HCT116 bCat-KO
CCN(CC)c1ccc(C(=O)N/N=C(\C)c2ccc(O)cc2)cc1,x,x,x,77.0,70.0
CCCc1nc(NCc2ccncc2)c2nnn(Cc3ccccc3F)c2n1,89.8,89.4,42.1,3.2*,1.9*
O=C(N/N=C/c1cccc([N+](=O)[O-])c1)C1CC(=O)N(c2ccc(F)cc2)C1 (stereo unspecified),x,x,x,98.6,96.2
COc1ccc(-n2cccc2/C=C/[N+](=O)[O-])cc1,x,x,x,2.8*,2.2*
Cc1cc(=O)[nH]c(SCC(=O)O)c1C#N,102.4,101.0,90.0,103.5,109.1
NC(=O)CSc1nnc(-c2cc(-c3cccs3)nc3ccccc23)o1,x,x,x,101.1,99.8
